According to ChEMBL document CHEMBL3244422, “Synthesis and biological activity of beta-melanotropins and analogues” (1977):
Where a SMILES comes first, the peptide text is derived from it. The star is where a group is joined. For = O=C*

Columns and labels:
[1] = Lipolytic activity in isolated rabbit fat cells assessed as glycerol production per gram of cells at 1100 ng measured every hour relative to beta-c1-MSH; type: functional, Oryctolagus cuniculus
[2] = Lipolytic activity in isolated rabbit fat cells assessed as glycerol production per gram of cells at 1100 ng measured every hour; type: functional, Oryctolagus cuniculus
[3] = Lipolytic activity in isolated rabbit fat cells assessed as glycerol production per gram of cells at 3300 ng measured every hour; type: functional, Oryctolagus cuniculus
[4] = tested on: Zone of skin; assay: Melanotropic activity in frog skin assessed as skin darkening at 18 ng relative to control; type: functional, Anura
Summary of the method: (§1)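 Skin-darkening activity of the synthetic peptides measured in vitro on isolated frog skin.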

[5] = tested on: Zone of skin; assay: Melanotropic activity in frog skin assessed as skin darkening at 6 ng relative to control; type: functional, Anura; summary of the method: as §1
[6] = tested on: Zone of skin; assay: Melanotropic activity in frog skin assessed as skin darkening at 6 ng relative to beta-c1-MSH; type: functional, Anura; summary of the method: as §1
[7] = Lipolytic activity in isolated rabbit fat cells assessed as glycerol production per gram of cells at 37 ng measured every hour; type: functional, Oryctolagus cuniculus
[8] = Lipolytic activity in isolated rabbit fat cells assessed as glycerol production per gram of cells at 111 ng measured every hour; type: functional, Oryctolagus cuniculus
[9] = tested on: Zone of skin; assay: Melanotropic activity in frog skin assessed as skin darkening at 9 ng relative to control; type: functional, Anura; summary of the method: as §1
[10] = tested on: Zone of skin; assay: Melanotropic activity in frog skin assessed as skin darkening at 3 ng relative to control; type: functional, Anura; summary of the method: as §1
[11] = Lipolytic activity in isolated rabbit fat cells assessed as glycerol production per gram of cells at 22 ng measured every hour; type: functional, Oryctolagus cuniculus
[12] = Lipolytic activity in isolated rabbit fat cells assessed as glycerol production per gram of cells at 66 ng measured every hour; type: functional, Oryctolagus cuniculus
[13] = tested on: Zone of skin; assay: Melanotropic activity in frog skin assessed as skin darkening at 2.3 ng relative to control; type: functional, Anura; summary of the method: as §1
[14] = tested on: Zone of skin; assay: Melanotropic activity in frog skin assessed as skin darkening at 6.9 ng relative to control; type: functional, Anura; summary of the method: as §1
[15] = Lipolytic activity in isolated rabbit fat cells assessed as glycerol production per gram of cells at 22 ng measured every hour relative to beta-b-MSH; type: functional, Oryctolagus cuniculus
[16] = tested on: Zone of skin; assay: Melanotropic activity in frog skin assessed as skin darkening at 7.8 ng relative to control; type: functional, Anura; summary of the method: as §1
[17] = tested on: Zone of skin; assay: Melanotropic activity in frog skin assessed as skin darkening at 2.6 ng relative to beta-b-MSH; type: functional, Anura; summary of the method: as §1
[18] = tested on: Zone of skin; assay: Melanotropic activity in frog skin assessed as skin darkening at 2.6 ng relative to control; type: functional, Anura; summary of the method: as §1
[19] = Lipolytic activity in isolated rabbit fat cells assessed as glycerol production per gram of cells at 37 ng measured every hour relative to beta-c1-MSH; type: functional, Oryctolagus cuniculus
[20] = tested on: Zone of skin; assay: Melanotropic activity in frog skin assessed as skin darkening at 2.7 ng relative to control; type: functional, Anura; summary of the method: as §1
[21] = tested on: Zone of skin; assay: Melanotropic activity in frog skin assessed as skin darkening at 8.1 ng relative to control; type: functional, Anura; summary of the method: as §1
[22] = tested on: Zone of skin; assay: Melanotropic activity in frog skin assessed as skin darkening at 2.7 ng relative to beta-b-MSH; type: functional, Anura; summary of the method: as §1

Row | Compound | Activity [4] [%] | Activity [5] [%] | Activity [6] [%] | Activity [7] [µmol] | Activity [8] [µmol] | Activity [11] [µmol] | Activity [12] [µmol] | Activity [19] [%] | also measured
1 | H-DGGPYKMQHGRWGSPPKD-OH | 7.8 | 5.5 | 0.8 | – | – | – | – | – | Activity [1]: 0.001%; Activity [2]: 0.19 µmol; Activity [3]: 0.37 µmol
2 | H-DGGPYKMQHFRWGSPPKD-OH | 71 | 62 | – | 2.94 | 3.6 | – | – | – | Activity [9]: 63.5%; Activity [10]: 32.7%
3 | CSCC[C@H](NC(=O)[C@H](CCCCN)NC(=O)[C@H](Cc1ccc(O)cc1)NC(=O)[C@@H]1CCCN1C(=O)CNC(=O)[C@H](CO)NC(=O)[C@@H](N)CC(=O)O)C(=O)N[C@@H](CCC(=O)O)C(=O)N[C@@H](Cc1cnc[nH]1)C(=O)N[C@@H](Cc1ccccc1)C(=O)N[C@@H](CCCNC(=N)N)C(=O)N[C@@H](Cc1c[nH]c2ccccc12)C(=O)NCC(=O)N[C@@H](CO)C(=O)N1CCC[C@H]1C(=O)N1CCC[C@H]1C(=O)N[C@@H](CCCCN)C(=O)N[C@@H](CC(=O)O)C(=O)O (stereo in doubt; form 2) | – | – | – | – | – | 1.38 | 3.76 | – | Activity [13]: 29.1%; Activity [14]: 44.6%
4 | H-DGGPYKMQHFRFGSPPKD-OH | 38.2 | 26.2 | 28 | – | – | – | – | – | Activity [1]: 0.006%; Activity [2]: 1.29 µmol; Activity [3]: 1.63 µmol
5 | H-DEGPYKMEHFRWGSPPKD-OH | – | – | – | – | – | 1.62 | 3.49 | – | Activity [15]: 102.4%; Activity [16]: 69.8%; Activity [17]: 355.6%; Activity [18]: 49.6%
6 | H-DGGPYKMRHFRWGSPPKD-OH | 24.6 | 17.1 | 10.5 | 1.73 | 3.12 | – | – | 34.2 | –
7 | CSCC[C@H](NC(=O)[C@H](CCCCN)NC(=O)[C@H](Cc1ccc(O)cc1)NC(=O)[C@@H]1CCCN1C(=O)CNC(=O)[C@H](CO)NC(=O)[C@@H](N)CC(=O)O)C(=O)N[C@@H](CCC(=O)O)C(=O)N[C@@H](Cc1cnc[nH]1)C(=O)N[C@@H](Cc1ccccc1)C(=O)N[C@@H](CCCNC(=N)N)C(=O)N[C@@H](Cc1c[nH]c2ccccc12)C(=O)NCC(=O)N[C@@H](CO)C(=O)N1CCC[C@H]1C(=O)N1CCC[C@H]1C(=O)N[C@@H](CCCCN)C(=O)N[C@@H](CC(=O)O)C(=O)O (stereo in doubt; form 1) | – | – | – | 1.78 | 2.96 | 1.18 | 3.61 | 40.2 | Activity [20]: 30.1%; Activity [21]: 49.6%; Activity [22]: 120.2%; Activity [15]: 95.5%
8 | CSCC[C@H](NC(=O)[C@H](CCCCN)NC(=O)[C@H](Cc1ccc(O)cc1)NC(=O)[C@@H]1CCCN1C(=O)CNC(=O)CNC(=O)[C@@H](N)CC(=O)O)C(=O)N[C@@H](CCC(N)=O)C(=O)N[C@@H](Cc1cnc[nH]1)C(=O)N[C@@H](Cc1ccccc1)C(=O)N[C@@H](CCCNC(=N)N)C(=O)N[C@@H](Cc1cn(C=O)c2ccccc12)C(=O)NCC(=O)N[C@@H](CO)C(=O)N1CCC[C@H]1C(=O)N1CCC[C@H]1C(=O)N[C@@H](CCCCN)C(=O)N[C@@H](CC(=O)O)C(=O)O (H-DGGPYKMQHFRW(For)GSPPKD-OH) | 52.4 | 32.8 | 39.7 | 1.09 | 2.05 | – | – | 10.2 | –
